From ChEMBL document CHEMBL4017514, “Discovery of Novel Macrocyclic Hedgehog Pathway Inhibitors Acting by Suppressing the Gli-Mediated Transcription” (J Med Chem, 2017)
The source made the active and inactive calls.

Key:
Mus musculus [1] = species: Mus musculus; assay: Inhibition of hedgehog signaling pathway in mouse Shh Light2 cells harboring Gli1 plasmid assessed as reduction in Gli1-mediated transcriptional activity by luciferase reporter gene assay; assay type: cell-based
Mus musculus [2] = species: Mus musculus; assay: Inhibition of hedgehog signaling pathway in mouse Light2 cells in Shh conditioned medium by Gli-luciferase reporter gene assay; assay type: cell-based
In short: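 Light II cells (NIH-3T3 stably transfected with Gli-responsive firefly luciferase and Renilla expression vector) stimulated with ShhN conditioned medium. This medium was collected from ShhN-transfected HEK293 cells kept in 0.1% FBS. Firefly luciferase normalized to Renilla. IC50 given as mean ± SD (nM) from three separate experiments.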

Mus musculus [3] = species: Mus musculus; assay: Inhibition of hedgehog signaling pathway in mouse NIH/3T3 cells assessed as downregulation of Shh-induced ptch1 mRNA expression levels at 300 nM after 36 hrs by RT-qPCR analysis; assay type: cell-based
In short: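 NIH-3T3 or C3H10T1/2 cells treated as indicated for 36 h, then collected for RT-qPCR of Gli1 and ptch1 mRNA. Data given as mean ± SD.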

Homo sapiens = species: Homo sapiens; assay: Inhibition of PGE2-stimulated TCF/LEF activity in human LS174T cells at 1 uM measured after 6 hrs by dual luciferase reporter gene assay; assay type: cell-based
In short: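 LS174T cells carrying TCF/LEF reporter, stimulated with PGE2 and treated for 6 h. Dual luciferase read-out, firefly normalized to Renilla. Data given as mean ± SD.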

Mus musculus [4] = species: Mus musculus; assay: Inhibition of hedgehog signaling pathway in mouse NIH/3T3 cells assessed as reduction in edogenous expression of Gli2 protein by immunoblot analysis; assay type: cell-based
In short: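 NIH-3T3 cells cultured in 10% FBS were exposed to compound at various concentrations for 24 h. Endogenous Gli1 and Gli2 detected by Western blot.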

Mus musculus [5] = species: Mus musculus; assay: Inhibition of hedgehog signaling pathway in mouse Light2 cells harboring Smo D473H mutant after 36 hrs by Gli luciferase activity; assay type: cell-based
In short: (§1)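 Light II cells (NIH-3T3 stably carrying Gli-responsive firefly luciferase and Renilla vector) transfected with wild-type, D473H or W535L Smo plasmid. Exposed to compound for 36 h, then dual luciferase assay with firefly/Renilla normalization. IC50 derived and given as mean ± SD.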

Mus musculus [6] = species: Mus musculus; assay: Inhibition of hedgehog signaling pathway in mouse Light2 cells harboring Smo W535L mutant after 36 hrs by Gli luciferase activity; assay type: cell-based; in short: as §1
Medulloblastoma cell [7] = assay: Antiproliferative activity against mouse Ptch+/- p53-/- medulloblastoma cells assessed as reduction in cell proliferation after 72 hrs by MTS assay; assay type: functional, cell-based
In short: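 Tumor cells obtained from ptch+/−;p53−/− medulloblastoma allografts by mechanical mincing and collagenase digestion. Cultured in Neurobasal A with B-27, EGF 20 ng/mL, bFGF 20 ng/mL, nonessential amino acids and N-acetylcysteine 60 μg/mL. Exposed to compounds for 72 h, then proliferation read by MTS assay. Data given as mean ± SD.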

Mus musculus [8] = assay: Downregulation of ptch1 mRNA expression level in athymic nude mouse implanted with mouse Ptch+/- p53-/- medulloblastoma cells at 25 to 50 mg/kg, ip bid for 15 consecutive days measured after 4 hrs of last dosage by RT-qPCR analysis; assay type: functional, organism-based
In short: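 Same allograft model (n = 5), dosed ip twice daily for 15 days in 0.5% methylcellulose/0.2% Tween-80 suspension. Tumors harvested 4 h after the last dose. Gli1 and ptch1 mRNA quantified by RT-qPCR. Data given as mean ± SD.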

Medulloblastoma cell [9] = assay: Induction of apoptosis in mouse Ptch+/- p53-/- medulloblastoma cells implanted in athymic nude mouse at 25 to 50 mg/kg, ip bid for 15 consecutive days by TUNEL assay; assay type: functional, organism-based
In short: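 Apoptosis in subcutaneous ptch+/−;p53−/− medulloblastoma allografts in nude mice (n = 5), dosed ip twice daily for 15 days. Tumor sections stained by TUNEL and apoptotic cells imaged at 60×.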

COc1ccc(CN2C[C@@H]3CN(S(=O)(=O)c4ccc(Cl)cc4)CC[C@@H]3Oc3c(NC(=O)C4CC4)cccc3C2=O)cc1 (racemic)
active: inhibition (Mus musculus [1]) Dose-dependent effect | inhibition (Mus musculus [2]) Dose-dependent effect | inhibition (Mus musculus [3]) | inhibition (Homo sapiens) | inhibition (Mus musculus [4]) Dose-dependent effect | inhibition (Mus musculus [5]) Dose-dependent effect | inhibition (Mus musculus [6]) Dose-dependent effect | Activity (Medulloblastoma cell [7]) Dose-dependent effect | Activity (Mus musculus [8]) | Activity (Medulloblastoma cell [9])
